{"source": "ChEMBL document CHEMBL4229494", "about": "“Novel tertiary sulfonamides as potent anti-cancer agents” (Bioorg Med Chem, 2018)", "key": {"MDA-MB-231 [1]": {"system": "MDA-MB-231", "test": "Antitumor activity against human MDA-MB-231 cells xenografted in athymic nude mouse assessed as average tumor volume at 20 mg/kg, ip qd administered every consecutive day in presence of doxorubicin at 5 mg/kg/week measured on day 35 relative to control", "format": "functional"}, "MCF7 [2]": {"system": "MCF7", "test": "Induction of apoptosis in human MCF7 cells after 24 hrs by caspase-Glo 3/7 reagent based luminescence assay", "format": "functional, cell-based", "settings": "MCF7, 24 h; call rule not given here", "procedure,_shortened": "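MCF-7 cells were plated at 25,000/well (DMEM, 10% FBS) and grown 24 h, then treated at 1.6 nM–5 µM or with DMSO for 24 h. Caspase 3/7 activity was read by Caspase-Glo 3/7 luminescence. Triplicate signals relative to DMSO were analysed by nonlinear regression.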"}, "[3]": {"test": "Metabolic stability in human liver microsomes measured at > 60 mins in presence of NADPH by HPLC analysis", "format": "ADME, microsome", "settings": "1 h"}, "[4]": {"test": "Inhibition of Wnt3A-induced Wnt transcription (unknown origin) expressed in HEK293 cells coexpressing TK-driven Rluc after 20 to 22 hrs by super-top flash reporter gene assay", "format": "cell-based", "settings": "Homo sapiens", "procedure,_shortened": "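HEK-293 cells (DMEM, 10% FBS) were co-transfected with Super(8x)TOPflash, a Wnt3A expression vector and TK-driven Renilla luciferase. After 8 h at 37 °C, 5% CO2, cells were seeded at 25,000/well and treated at 1.6, 8, 40, 200, 1000 or 5000 nM, or with DMSO, for 20-22 h in triplicate. Firefly/Renilla luminescence was taken relative to DMSO, and IC50 was found by nonlinear regression.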"}, "MDA-MB-231 [5]": {"system": "MDA-MB-231", "test": "Antiproliferative activity against human MDA-MB-231 cells after 24 hrs by SYBR green dye based fluorescence assay", "format": "functional, cell-based", "settings": "MDA-MB-231, 24 h", "procedure,_shortened": "(§1)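 Cells were plated at 500/well in DMEM/10% FBS and allowed to attach for 24 h at 37 °C, 5% CO2. They were then exposed to 1.6 nM–5 µM or DMSO. One plate was harvested every 24 h over 7 days and frozen at -20 °C. DNA was quantified by SYBR Green fluorescence (Ex495/Em535). Triplicate values relative to DMSO went to nonlinear regression for IC50.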"}, "MCF7 [6]": {"system": "MCF7", "test": "Antiproliferative activity against human MCF7 cells after 24 hrs by SYBR green dye based fluorescence assay", "format": "functional, cell-based", "settings": "MCF7, 24 h", "procedure,_shortened": "as §1"}, "[7]": {"test": "Solubility of the compound", "format": "physicochemical"}, "[8]": {"test": "Lipophilicity, log D of the compound at pH 3", "format": "physicochemical", "settings": "buffer"}, "[9]": {"test": "Lipophilicity, log D of the compound at pH 7", "format": "physicochemical", "settings": "buffer"}, "MCF7 [10]": {"system": "MCF7", "test": "Potentiation of doxorubicin-induced antiproliferative activity against human MCF7 cells at 8 nM after 72 hrs by SYBR green dye based fluorescence assay relative to control", "format": "functional", "procedure,_shortened": "(§2)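 Cells were plated at 2,000/well (DMEM, 10% FBS) and incubated 24 h at 37 °C, 5% CO2. Test compound at 1.6 nM–2 µM was given with or without doxorubicin (MCF-7: 1.6 nM–2 µM; MDA-MB-231: 4 nM–5 µM), or DMSO, for 72 h. DNA was measured by SYBR Green fluorescence (Ex495/Em535). Triplicate values relative to DMSO were used for IC50 and Chou-Talalay combination index analysis.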"}, "MDA-MB-231 [11]": {"system": "MDA-MB-231", "test": "Potentiation of doxorubicin-induced antiproliferative activity against human MDA-MB-231 cells at 8 nM after 72 hrs by SYBR green dye based fluorescence assay relative to control", "format": "functional", "procedure,_shortened": "as §2"}, "MCF7 [12]": {"system": "MCF7", "test": "Synergistic antiproliferative activity against human MCF7 cells assessed as combination index at 8 nM after 72 hrs in presence of doxorubicin by SYBR green dye based fluorescence assay", "format": "functional", "procedure,_shortened": "as §2"}, "MDA-MB-231 [13]": {"system": "MDA-MB-231", "test": "Synergistic antiproliferative activity against human MDA-MB-231 cells assessed as combination index at 8 nM after 72 hrs in presence of doxorubicin by SYBR green dye based fluorescence assay", "format": "functional", "procedure,_shortened": "as §2"}, "MCF7 [14]": {"system": "MCF7", "test": "Synergistic antiproliferative activity against human MCF7 cells assessed as combination index at ED75 after 72 hrs in presence of doxorubicin by SYBR green dye based fluorescence assay", "format": "functional", "procedure,_shortened": "as §2"}, "MDA-MB-231 [15]": {"system": "MDA-MB-231", "test": "Synergistic antiproliferative activity against human MDA-MB-231 cells assessed as combination index at ED75 after 72 hrs in presence of doxorubicin by SYBR green dye based fluorescence assay", "format": "functional", "procedure,_shortened": "as §2"}, "MCF7 [16]": {"system": "MCF7", "test": "Synergistic antiproliferative activity against human MCF7 cells assessed as combination index at ED90 after 72 hrs in presence of doxorubicin by SYBR green dye based fluorescence assay", "format": "functional", "procedure,_shortened": "as §2"}, "MDA-MB-231 [17]": {"system": "MDA-MB-231", "test": "Synergistic antiproliferative activity against human MDA-MB-231 cells assessed as combination index at ED90 after 72 hrs in presence of doxorubicin by SYBR green dye based fluorescence assay", "format": "functional", "procedure,_shortened": "as §2"}, "[18]": {"target": "Voltage-gated inwardly rectifying potassium channel KCNH2 (Homo sapiens, UniProt Q12809)", "sequence (Q12809 whole entry)": "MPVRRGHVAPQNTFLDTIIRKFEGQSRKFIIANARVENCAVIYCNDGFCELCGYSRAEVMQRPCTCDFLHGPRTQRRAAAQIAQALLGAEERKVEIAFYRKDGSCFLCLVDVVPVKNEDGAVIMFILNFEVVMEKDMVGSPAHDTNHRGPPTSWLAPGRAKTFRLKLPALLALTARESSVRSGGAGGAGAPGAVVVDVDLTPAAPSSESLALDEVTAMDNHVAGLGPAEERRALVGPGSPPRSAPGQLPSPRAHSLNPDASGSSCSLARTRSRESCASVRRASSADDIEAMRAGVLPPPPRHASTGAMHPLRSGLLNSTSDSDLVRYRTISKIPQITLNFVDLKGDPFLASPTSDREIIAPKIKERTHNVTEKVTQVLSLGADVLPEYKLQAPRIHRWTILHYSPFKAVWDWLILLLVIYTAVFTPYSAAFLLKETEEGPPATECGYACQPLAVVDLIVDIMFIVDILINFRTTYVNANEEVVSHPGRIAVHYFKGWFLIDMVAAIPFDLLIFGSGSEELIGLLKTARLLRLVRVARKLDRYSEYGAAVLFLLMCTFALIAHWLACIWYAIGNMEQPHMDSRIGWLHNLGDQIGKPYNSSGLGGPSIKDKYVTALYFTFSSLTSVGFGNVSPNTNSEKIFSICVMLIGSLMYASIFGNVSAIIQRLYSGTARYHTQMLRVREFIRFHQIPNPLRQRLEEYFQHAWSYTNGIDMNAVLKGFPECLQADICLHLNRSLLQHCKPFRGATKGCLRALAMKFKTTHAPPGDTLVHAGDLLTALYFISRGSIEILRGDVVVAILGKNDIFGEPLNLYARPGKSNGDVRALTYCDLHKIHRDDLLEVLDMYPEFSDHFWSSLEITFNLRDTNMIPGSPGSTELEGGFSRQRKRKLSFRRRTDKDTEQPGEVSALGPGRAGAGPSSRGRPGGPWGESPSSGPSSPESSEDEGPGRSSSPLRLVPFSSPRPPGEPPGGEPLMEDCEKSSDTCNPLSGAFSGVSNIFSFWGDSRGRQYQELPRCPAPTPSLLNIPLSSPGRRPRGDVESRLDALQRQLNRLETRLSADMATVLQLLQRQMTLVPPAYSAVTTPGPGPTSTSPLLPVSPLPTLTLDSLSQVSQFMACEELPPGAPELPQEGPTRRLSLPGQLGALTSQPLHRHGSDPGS", "test": "Inhibition of human ERG up to 50 uM"}, "[19]": {"test": "Metabolic stability in rat liver microsomes measured at > 60 mins in presence of NADPH by HPLC analysis", "format": "ADME, microsome", "settings": "1 h"}, "[20]": {"test": "Inhibition of human CYP450 at 50 uM", "format": "ADME"}, "[21]": {"test": "Oral bioavailability in rat", "format": "ADME, organism-based", "settings": "in vivo"}, "MDA-MB-231 [22]": {"system": "MDA-MB-231", "test": "Antitumor activity against human MDA-MB-231 cells xenografted in athymic nude mouse assessed as decrease in tumor volume at 20 mg/kg, ip qd administered for 16 consecutive days relative to control", "format": "functional", "design": "scale not given: the % may be the effect or the level left"}, "MDA-MB-231 [23]": {"system": "MDA-MB-231", "test": "Antitumor activity against human MDA-MB-231 cells xenografted in athymic nude mouse assessed as decrease in tumor volume at 20 mg/kg, ip qd administered for 16 consecutive days in presence of doxorubicin at 5 mg/kg/week relative to control", "format": "functional", "design": "scale not given: the % may be the effect or the level left"}, "MDA-MB-231 [24]": {"system": "MDA-MB-231", "test": "Antitumor activity against human MDA-MB-231 cells xenografted in athymic nude mouse assessed as average tumor volume at 20 mg/kg, ip qd administered every consecutive day in presence of doxorubicin at 5 mg/kg/week measured on day 51 (reference value: 653 +/- 192 mm3)", "format": "functional"}, "[25]": {"test": "Drug uptake in serum of athymic nude mouse xenografted with human MDA-MB-231 cells at 20 mg/kg, ip qd administered for 16 consecutive days by HPLC/MS analysis", "format": "ADME, organism-based", "settings": "read-out: Drug uptake", "procedure,_shortened": "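In the MDA-MB-231 xenografted nu/nu mice given 20 mg/kg/day i.p. for 16 days, serum drug concentration was measured by HPLC at the end of the study and confirmed by LCMS.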"}, "Mus musculus [26]": {"system": "Mus musculus", "test": "Upregulation of p53 protein expression level in tumors of athymic nude mouse xenografted with human MDA-MB-231 cells at 20 mg/kg, ip qd administered every consecutive day in presence of doxorubicin at 5 mg/kg/week measured on day 51 by Western blot analysis relative to control", "format": "functional", "procedure,_shortened": "(§3)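 MDA-MB-231 xenograft tumors were excised from nu/nu mice at study termination (day 51), after 16 days of i.p. treatment started on day 35. p53, phospho-Ser15-p53 and PARP cleavage were quantified by Western blot and compared with vehicle-treated animals.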"}, "Mus musculus [27]": {"system": "Mus musculus", "test": "Upregulation of phospho Ser15-53 protein expression level in tumors of athymic nude mouse xenografted with human MDA-MB-231 cells at 20 mg/kg, ip qd administered every consecutive day in presence of doxorubicin at 5 mg/kg/week measured on day 51 by Western blot analysis relative to control", "format": "functional", "procedure,_shortened": "as §3"}, "Mus musculus [28]": {"system": "Mus musculus", "test": "Upregulation of PARP cleavage expression level in tumors of athymic nude mouse xenografted with human MDA-MB-231 cells at 20 mg/kg, ip qd administered every consecutive day in presence of doxorubicin at 5 mg/kg/week measured on day 51 by Western blot analysis relative to control", "format": "functional", "procedure,_shortened": "as §3"}, "MDA-MB-231 [29]": {"system": "MDA-MB-231", "test": "Synergistic antitumor activity against human MDA-MB-231 cells xenografted in athymic nude mouse assessed as reduction in tumor weight at 20 mg/kg, ip qd administered every consecutive day in presence of doxorubicin at 5 mg/kg/week measured on day 51", "format": "functional", "design": "scale not given: the % may be the effect or the level left"}}, "note": "pEC50, pIC50: −log10 of the molar value."}
{"smiles": "CN1CCN(S(=O)(=O)c2ccc(N3CCCC3=O)cc2)c2ccccc21", "values": [{"measurement": "Activity", "setting": "MDA-MB-231 [1]", "result": 154, "unit": "mm3"}, {"measurement": "pEC50", "setting": "MCF7 [2]", "result": 7.89}, {"measurement": "Stability", "setting": "[3]", "result": "Stable"}, {"measurement": "pIC50", "setting": "[4]", "result": 7.96}, {"measurement": "pIC50", "setting": "MDA-MB-231 [5]", "result": 7.89}, {"measurement": "pIC50", "setting": "MCF7 [6]", "result": 8.00}, {"measurement": "solubility", "setting": "[7]", "result": 28.2, "unit": "µM"}, {"measurement": "logD", "setting": "[8]", "result": 1.9}, {"measurement": "logD", "setting": "[9]", "result": 1.9}, {"measurement": "fold change (FC)", "setting": "MCF7 [10]", "result": "2 - 3"}, {"measurement": "fold change (FC)", "setting": "MDA-MB-231 [11]", "result": "2 - 3"}, {"measurement": "CI", "setting": "MCF7 [12]", "result": "<1"}, {"measurement": "CI", "setting": "MDA-MB-231 [13]", "result": "<1"}, {"measurement": "CI", "setting": "MCF7 [14]", "result": 0.75}, {"measurement": "CI", "setting": "MDA-MB-231 [15]", "result": 0.68}, {"measurement": "CI", "setting": "MCF7 [16]", "result": 0.97}, {"measurement": "CI", "setting": "MDA-MB-231 [17]", "result": 0.72}, {"measurement": "inhibition (INH)", "setting": "[18]", "result": "Not Active"}, {"measurement": "Stability", "setting": "[19]", "result": "Stable"}, {"measurement": "inhibition (INH)", "setting": "[20]", "result": "Not Active"}, {"measurement": "bioavailability", "setting": "[21]", "result": "15 to 20", "unit": "%"}, {"measurement": "Activity", "setting": "MDA-MB-231 [22]", "result": 91.5, "unit": "%"}, {"measurement": "Activity", "setting": "MDA-MB-231 [23]", "result": "93.7 - 96.2%"}, {"measurement": "Activity", "setting": "MDA-MB-231 [24]", "result": 24.7, "unit": "mm3"}, {"measurement": "concentration at 16 days", "setting": "[25]", "result": 200, "unit": "ng/mL"}, {"measurement": "fold change (FC)", "setting": "Mus musculus [26]", "result": 1.5}, {"measurement": "fold change (FC)", "setting": "Mus musculus [27]", "result": 3}, {"measurement": "fold change (FC)", "setting": "Mus musculus [28]", "result": 30}, {"measurement": "Activity", "setting": "MDA-MB-231 [29]", "result": 93.7, "unit": "%"}]}
